From ChEMBL document CHEMBL2331355, “Synthesis, structure activity relationship and mode of action of 3-substitutedphenyl-1-(2,2,8,8-tetramethyl-3,4,9,10-tetrahydro-2H,8H-pyrano[2,3-f]chromen-6-yl)-propenones as novel anticancer agents in human leukaemia HL-60 cells” (Eur J Med Chem, 2013)
pIC50: −log10 of the molar value. Activity calls are given as the source filed them. The calls are words filed in the database; no cut-off is given here.

Columns and labels:
HL-60 [1] = experiment: Cell cycle arrest in human HL60 cells assessed as G2/M phase cells at 20 uM after 24 hrs by PI staining-based flow cytometric analysis (reference value: 3%); type: functional
HL-60 [2] = experiment: Cell cycle arrest in human HL60 cells assessed as S phase cells at 10 uM after 24 hrs by PI staining-based flow cytometric analysis (reference value: 49%); type: functional
HL-60 [3] = experiment: Induction of apoptosis in human HL60 cells at 10 uM after 24 hrs by PI-staining based flow cytometric analysis (reference value: 0.7 %); type: functional
Caco-2 [4] = experiment: Growth inhibition of human Caco2 cells at 30 uM after 48 hrs by MTT assay; type: functional, cell-based
Summary of the method: (§1)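 Single-concentration MTT screen at 50 µM over 48 h in 96-well plates. Compounds giving >50% inhibition were rescreened at 30 µM. OD read at 570 nm, reference 620 nm. Result expressed as % growth inhibition versus untreated control. Mitomycin C, adriamycin or 5-fluorouracil used as positive controls. Mean ± SD of three independent experiments.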

HL-60 [5] = experiment: Cell cycle arrest in human HL60 cells assessed as G2/M phase cells at 5 uM after 24 hrs by PI staining-based flow cytometric analysis (reference value: 3%); type: functional
MIA PaCa-2 [6] = experiment: Growth inhibition of human MIAPaCa2 cells at 30 uM after 48 hrs by MTT assay; type: functional, cell-based; summary of the method: as §1
PC-3 [7] = experiment: Cytotoxicity against human PC3 cells after 48 hrs by MTT assay; type: functional, cell-based; settings: PC-3, 48 h
Summary of the method: (§2)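 MTT assay in 96-well plates, 48 h exposure across 1–100 µM. OD read at 570 nm against a 620 nm reference. Untreated control OD taken as 100% viability. IC50 derived from the concentration–response curves. Mean ± SD, n = 8 wells, from three independent experiments.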

HL-60 [8] = experiment: Induction of apoptosis in human HL60 cells assessed as nuclear condensation after 24 hrs by Hoechst 33258 staining; type: functional, cell-based
Summary of the method: (§3)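 HL-60 cells (1 × 10⁶/2 ml) treated 24 h at 15 and 20 µM, pelleted at 300 g and washed. Stained with Hoechst 33258, then examined under an inverted fluorescence microscope (10×, UV excitation) for nuclear condensation, blebbing and apoptotic bodies.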

HL-60 [9] = experiment: Induction of apoptosis in human HL60 cells assessed as apoptotic bodies at 20 uM after 24 hrs by Hoechst 33258 staining; type: functional, cell-based; summary of the method: as §3
MCF7 [10] = experiment: Growth inhibition of human MCF7 cells at 50 uM after 48 hrs by MTT assay; type: functional; settings: MCF7, 48 h, read-out: GI; summary of the method: as §1
PC-3 [11] = experiment: Growth inhibition of human PC3 cells at 30 uM after 48 hrs by MTT assay; type: functional, cell-based; summary of the method: as §1
MIA PaCa-2 [12] = experiment: Growth inhibition of human MIAPaCa2 cells at 50 uM after 48 hrs by MTT assay; type: functional; settings: MIA PaCa-2, 48 h, read-out: GI; summary of the method: as §1
HL-60 [13] = experiment: Cytotoxicity against human HL60 cells after 48 hrs by MTT assay; type: functional, cell-based; settings: HL-60, 48 h; summary of the method: as §2
ASPC1 [14] = experiment: Growth inhibition of human AsPC1 cells at 50 uM after 48 hrs by MTT assay; type: functional; settings: ASPC1, 48 h, read-out: GI; summary of the method: as §1
ASPC1 [15] = experiment: Growth inhibition of human AsPC1 cells at 30 uM after 48 hrs by MTT assay; type: functional, cell-based; summary of the method: as §1
HL-60 [16] = experiment: Induction of apoptosis in human HL60 cells at 5 uM after 24 hrs by PI-staining based flow cytometric analysis (reference value: 0.7 %); type: functional
HL-60 [17] = experiment: Growth inhibition of human HL60 cells at 50 uM after 48 hrs by MTT assay; type: functional; settings: HL-60, 48 h, read-out: GI; summary of the method: as §1
HL-60 [18] = experiment: Induction of mitochondrial membrane potential loss in human HL60 cells at 20 uM after 24 hrs by rhodamine-123 staining method (reference value: 7%); type: functional
Summary of the method: (§4)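 HL-60 cells (1 × 10⁶/2 ml/well) treated 24 h at 15 or 20 µM, then incubated with rhodamine-123 (200 nM) for 40 min. Loss of dye uptake measured by flow cytometry. Camptothecin (4 µM, 6 h) as positive control. Representative of three experiments.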

HL-60 [19] = experiment: Cell cycle arrest in human HL60 cells assessed as decrease in G2/M phase cells after 24 hrs by PI staining-based flow cytometric analysis; type: functional
HL-60 [20] = experiment: Cell cycle arrest in human HL60 cells assessed as accumulation of G0/G1 phase cells at 15 uM after 24 hrs by PI staining-based flow cytometric analysis (reference value: 48%); type: functional
Caco-2 [21] = experiment: Cytotoxicity against human Caco2 cells after 48 hrs by MTT assay; type: functional, cell-based; settings: Caco-2, 48 h; summary of the method: as §2
HL-60 [22] = experiment: Cytotoxicity against human HL60 cells after 24 hrs by MTT assay; type: functional, cell-based; settings: HL-60, 24 h
Summary of the method: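 HL-60 cells exposed 24 h to a range of concentrations, then MTT reduction measured. Untreated control OD taken as 100% viability; IC50 derived from the curve. Mean ± SD, n = 8 wells, three independent experiments.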

Caco-2 [23] = experiment: Growth inhibition of human Caco2 cells at 50 uM after 48 hrs by MTT assay; type: functional; settings: Caco-2, 48 h, read-out: GI; summary of the method: as §1
HL-60 [24] = experiment: Cell cycle arrest in human HL60 cells assessed as accumulation of G0/G1 phase cells after 24 hrs by PI staining-based flow cytometric analysis; type: functional
HL-60 [25] = experiment: Cell cycle arrest in human HL60 cells assessed as S phase cells at 15 uM after 24 hrs by PI staining-based flow cytometric analysis (reference value: 49%); type: functional
HL-60 [26] = experiment: Cell cycle arrest in human HL60 cells assessed as accumulation of G0/G1 phase cells at 10 uM after 24 hrs by PI staining-based flow cytometric analysis (reference value: 48%); type: functional
MDA-MB-435 = experiment: Growth inhibition of human MDA-MB-435 cells at 30 uM after 48 hrs by MTT assay; type: functional, cell-based; summary of the method: as §1
HL-60 [27] = experiment: Induction of apoptosis in human HL60 cells assessed as accumulation of sub-G0/G1 phase cells after 24 hrs by PI-staining based flow cytometric analysis; type: functional, cell-based
HL-60 [28] = experiment: Cell cycle arrest in human HL60 cells assessed as accumulation of G0/G1 phase cells at 5 uM after 24 hrs by PI staining-based flow cytometric analysis (reference value: 48%); type: functional
HL-60 [29] = experiment: Induction of mitochondrial membrane potential loss in human HL60 cells at 15 uM after 24 hrs by rhodamine-123 staining method (reference value: 7%); type: functional; summary of the method: as §4
MCF7 [30] = experiment: Growth inhibition of human MCF7 cells at 30 uM after 48 hrs by MTT assay; type: functional, cell-based; summary of the method: as §1
HL-60 [31] = experiment: Cell cycle arrest in human HL60 cells assessed as decrease in S phase cells after 24 hrs by PI staining-based flow cytometric analysis; type: functional
PC-3 [32] = experiment: Growth inhibition of human PC3 cells at 50 uM after 48 hrs by MTT assay; type: functional; settings: PC-3, 48 h, read-out: GI; summary of the method: as §1
HL-60 [33] = experiment: Cell cycle arrest in human HL60 cells assessed as G2/M phase cells at 15 uM after 24 hrs by PI staining-based flow cytometric analysis (reference value: 3%); type: functional
HL-60 [34] = experiment: Induction of apoptosis in human HL60 cells assessed as nuclear blebbing after 24 hrs by Hoechst 33258 staining; type: functional, cell-based; summary of the method: as §3
HL-60 [35] = experiment: Cell cycle arrest in human HL60 cells assessed as G2/M phase cells at 10 uM after 24 hrs by PI staining-based flow cytometric analysis (reference value: 3%); type: functional

Structure (SMILES)	Activity (HL-60 [1]) [%]	Activity (HL-60 [2]) [%]	Activity (HL-60 [3]) [%]	growth inhibition (GI) (Caco-2 [4])	Activity (HL-60 [5]) [%]	growth inhibition (GI) (MIA PaCa-2 [6])	pIC50 (PC-3 [7])	Activity (HL-60 [8])	Activity (HL-60 [9])	inhibition of growth at 50 µM (MCF7 [10]) [%]	growth inhibition (GI) (PC-3 [11])	inhibition of growth at 50 µM (MIA PaCa-2 [12]) [%]	pIC50 (HL-60 [13])	inhibition of growth at 50 µM (ASPC1 [14]) [%]	growth inhibition (GI) (ASPC1 [15])	Activity (HL-60 [16]) [%]	inhibition of growth at 50 µM (HL-60 [17]) [%]	Activity (HL-60 [18]) [%]	Activity (HL-60 [19])	Activity (HL-60 [20]) [%]	further results
CC1(C)CCc2cc(C(=O)/C=C/c3ccc([N+](=O)[O-])cc3)c3c(c2O1)CCC(C)(C)O3	4	44	14	Active	9	Active	4.59	Dose-dependent effect	Active	52	Active	74	4.82	27	Active	3	91	56	Dose-dependent effect	53	pIC50 (Caco-2 [21]): 4.55; pIC50 (HL-60 [22]): 4.64; inhibition of growth at 50 µM (Caco-2 [23]): 73%; Activity (HL-60 [24]): Dose-dependent effect; Activity (HL-60 [25]): 43%; Activity (HL-60 [26]): 52%; growth inhibition (GI) (MDA-MB-435): Active; Activity (HL-60 [27]): Dose-dependent effect; Activity (HL-60 [28]): 44%; Activity (HL-60 [29]): 52%; growth inhibition (GI) (MCF7 [30]): Active; Activity (HL-60 [31]): Dose-dependent effect; inhibition of growth at 50 µM (PC-3 [32]): 61%; Activity (HL-60 [33]): 4%; Activity (HL-60 [34]): Dose-dependent effect; Activity (HL-60 [35]): 4%
CC1(C)CCc2cc(C(=O)/C=C/c3cccc([N+](=O)[O-])c3)c3c(c2O1)CCC(C)(C)O3	3	42	13	Active	6	Active	5.10	Dose-dependent effect	Active	89	Active	80	4.96	48	Active	3	92	48	Dose-dependent effect	71	pIC50 (Caco-2 [21]): 4.80; pIC50 (HL-60 [22]): 4.60; inhibition of growth at 50 µM (Caco-2 [23]): 93%; Activity (HL-60 [24]): Dose-dependent effect; Activity (HL-60 [25]): 25%; Activity (HL-60 [26]): 54%; growth inhibition (GI) (MDA-MB-435): Active; Activity (HL-60 [27]): Dose-dependent effect; Activity (HL-60 [28]): 46%; Activity (HL-60 [29]): 44%; growth inhibition (GI) (MCF7 [30]): Active; Activity (HL-60 [31]): Dose-dependent effect; inhibition of growth at 50 µM (PC-3 [32]): 72%; Activity (HL-60 [33]): 4%; Activity (HL-60 [34]): Dose-dependent effect; Activity (HL-60 [35]): 4%
